# Source: ChEMBL document CHEMBL1130387, “Design of a potent combined pseudopeptide endothelin-A/endothelin-B receptor antagonist, Ac-DBhg16-Leu-Asp-Ile-[NMe]Ile-Trp21 (PD 156252): examination of its pharmacokinetic and spectral properties” (J Med Chem, 1997)
# Numbered stars: 1 amine (or outer) side, 2 acyl side, 3 side chain; on linkers, the order of the positions; unused ones are H or OH. Square brackets hold non-standard residues; d marks the D form. Peptide text beside a SMILES is read from it. dGly(5-dibenzosuberyl) = N[C@@H](C(=O)O)C1c2ccccc2CCc2ccccc21; X2 = O=C([C@@H](N[*:1])C1c2ccccc2CCc2ccccc21)[*:2]; NMeDip = CN[C@H](C(=O)O)C(c1ccccc1)c1ccccc1; NMeW = CN[C@@H](Cc1c[nH]c2ccccc12)C(=O)O; Dip = N[C@H](C(=O)O)C(c1ccccc1)c1ccccc1; NMeI = CC[C@H](C)[C@H](NC)C(=O)O; NMeD = CN[C@@H](CC(=O)O)C(=O)O
# Key:
# [1] = Stability in rat intestinal perfusate; format: ADME
# How it was run: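 Stability measured by incubation in rat intestinal perfusate in vitro. Values are the mean of at least three determinations ± SEM from two perfusate preparations. Perfusate leucine aminopeptidase activity was 0.05–0.32 nkat/mL. Degradation was also checked with a potato tuber carboxypeptidase inhibitor added.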
# Oryctolagus cuniculus [2] = species on record: Oryctolagus cuniculus; test: Ability to antagonize endothelin -1 (ET-1) stimulated vasoconstriction in vitro in rabbit femoral artery; format: functional; settings: read-out: pA2 (converted)
# [3] = target: T1, Endothelin receptor type B (Rattus norvegicus, UniProt P21451); test: Inhibition of binding to Endothelin B receptor of rat cerebellar membranes.; format: cell membranes, Membrane
# T1 sequence (P21451 whole entry): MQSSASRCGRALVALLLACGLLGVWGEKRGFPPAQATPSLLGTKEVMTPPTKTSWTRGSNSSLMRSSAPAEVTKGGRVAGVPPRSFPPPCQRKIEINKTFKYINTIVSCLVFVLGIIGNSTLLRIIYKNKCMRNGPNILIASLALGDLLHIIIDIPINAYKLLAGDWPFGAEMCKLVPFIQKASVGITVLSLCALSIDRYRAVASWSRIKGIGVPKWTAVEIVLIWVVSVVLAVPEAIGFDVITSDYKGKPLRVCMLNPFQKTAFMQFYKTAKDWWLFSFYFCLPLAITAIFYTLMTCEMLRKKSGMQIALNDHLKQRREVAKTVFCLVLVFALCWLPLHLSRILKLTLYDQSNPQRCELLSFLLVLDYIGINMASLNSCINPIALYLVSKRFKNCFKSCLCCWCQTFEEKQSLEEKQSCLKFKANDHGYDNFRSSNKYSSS
# How it was run: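 Competition binding assays: ETA on rabbit renal vascular smooth muscle cells, ETB on rat cerebellar membranes. Each IC50 comes from a single competition experiment with points measured in duplicate. Where more than one IC50 was determined, values are given as mean ± SEM.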
# Caco-2 = test: Permeability in Caco-2 Cell monolayers for the compound; format: functional, cell-based; settings: Homo sapiens
# How it was run: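 Transport measured across Caco-2 monolayers (human colon adenocarcinoma line that differentiates to an enterocyte-like phenotype). Each value is the mean of three to five cell monolayers, with standard errors.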
# Oryctolagus cuniculus [4] = species on record: Oryctolagus cuniculus; test: Ability to antagonize […] SRTX-6c stimulated vasoconstriction in vitro in rabbit pulmonary artery; format: functional; settings: read-out: pA2 (converted)
SMILES,half-life [1],IC50 [3],Permeability (10e4*cm min-1) (Caco-2),other results
CC[C@H](C)[C@H](NC(=O)[C@H](CC(=O)O)NC(=O)[C@H](CC(C)C)NC(=O)[C@H](NC(C)=O)C1c2ccccc2CCc2ccccc21)C(=O)N(C)[C@H](C(=O)N[C@@H](Cc1c[nH]c2ccccc12)C(=O)O)[C@@H](C)CC,8.97 h,–,–,Kb (Oryctolagus cuniculus [2]): 0.0501 µM
CC[C@H](C)[C@H](NC(=O)[C@H](CC(=O)O)NC(=O)[C@H](CC(C)C)N(C)C(=O)[C@H](NC(C)=O)C(c1ccccc1)c1ccccc1)C(=O)N[C@H](C(=O)N[C@@H](Cc1c[nH]c2ccccc12)C(=O)O)[C@@H](C)CC,–,0.6 µM,–,–
CC[C@H](C)[C@H](NC(=O)[C@@H](NC(=O)[C@H](CC(=O)O)NC(=O)[C@H](CC(C)C)NC(=O)[C@H](NC(C)=O)C(c1ccccc1)c1ccccc1)[C@@H](C)CC)C(=O)CNC(=O)[C@@H](N)Cc1c[nH]c2ccccc12,–,> 0.25 µM,–,–
CC[C@@H](C)[C@H](C(=O)N[C@@H](Cc1c[nH]c2ccccc12)C(=O)O)N(C)C(=O)[C@@H](NC(=O)[C@@H](CC(=O)O)NC(=O)[C@H](CC(C)C)NC(=O)[C@H](NC(C)=O)C1c2ccccc2CCc2ccccc21)[C@@H](C)CC,–,–,6.3,–
CC[C@H](C)[C@H](NC(=O)[C@H](CC(=O)O)NC(=O)[C@H](CC(C)C)NC(=O)[C@@H](NC(C)=O)C(c1ccccc1)c1ccccc1)C(=O)N[C@H](C(=O)N[C@@H](Cc1c[nH]c2ccccc12)C(=O)O)[C@@H](C)CC (Ac-[Dip]LDIIW-OH),0.302 h,–,2,Kb (Oryctolagus cuniculus [4]): 0.501 µM; Kb (Oryctolagus cuniculus [2]): 0.251 µM
CC[C@H](C)[C@H](NC(=O)[C@H](CC(=O)O)NC(=O)[C@H](CC(C)C)NC(=O)[C@@H](NC(C)=O)C(c1ccccc1)c1ccccc1)C(=O)N[C@H](C(=O)N(C)[C@@H](Cc1c[nH]c2ccccc12)C(=O)O)[C@@H](C)CC (Ac-[Dip]LDII[NMeW]-OH),–,11 µM,–,–
CC[C@H](C)[C@H](NC(=O)[C@H](CC(=O)O)NC(=O)[C@H](CC(C)C)NC(=O)[C@@H](NC(C)=O)C(c1ccccc1)c1ccccc1)C(=O)N(C)[C@H](C(=O)N[C@@H](Cc1c[nH]c2ccccc12)C(=O)O)[C@@H](C)CC (Ac-[Dip]LDI[NMeI]W-OH),14.6 h,0.08 µM,2,–
CC[C@H](C)[C@H](NC(=O)[C@H]([C@@H](C)CC)N(C)C(=O)[C@H](CC(=O)O)NC(=O)[C@H](CC(C)C)NC(=O)[C@@H](NC(C)=O)C(c1ccccc1)c1ccccc1)C(=O)N[C@@H](Cc1c[nH]c2ccccc12)C(=O)O (Ac-[Dip]LD[NMeI]IW-OH),–,> 1 µM,–,–
CC[C@H](C)[C@H](NC(=O)[C@@H](NC(=O)[C@H](CC(=O)O)N(C)C(=O)[C@H](CC(C)C)NC(=O)[C@@H](NC(C)=O)C(c1ccccc1)c1ccccc1)[C@@H](C)CC)C(=O)N[C@@H](Cc1c[nH]c2ccccc12)C(=O)O (Ac-[Dip]L[NMeD]IIW-OH),–,1.5 µM,–,–
CC[C@H](C)[C@H](NC(=O)[C@H](CC(=O)O)NC(=O)[C@H](CC(C)C)NC(=O)[C@H](C(c1ccccc1)c1ccccc1)N(C)C(C)=O)C(=O)N[C@H](C(=O)N[C@@H](Cc1c[nH]c2ccccc12)C(=O)O)[C@@H](C)CC (Ac-[NMeDip]LDIIW-OH),–,8 µM,–,–
CC[C@H](C)[C@H](NC(=O)[C@H](CC(=O)O)NC(=O)[C@H](CC(C)C)NC(=O)[C@@H](NC(C)=O)C1c2ccccc2CCc2ccccc21)C(=O)N[C@H](C(=O)N[C@@H](Cc1c[nH]c2ccccc12)C(=O)O)[C@@H](C)CC (Ac-[X2]LDIIW-OH),–,–,4.7,–
CC[C@H](C)[C@H](NC(=O)[C@H](CC(=O)O)NC(=O)[C@H](CC(C)C)NC(=O)[C@H](NC(C)=O)C1c2ccccc2CCc2ccccc21)C(=O)N[C@H](C(=O)N[C@@H](Cc1c[nH]c2ccccc12)C(=O)O)[C@@H](C)CC (Ac-[dGly(5-dibenzosuberyl)]LDIIW-OH),0.177 h,–,–,Kb (Oryctolagus cuniculus [4]): 0.1 µM; Kb (Oryctolagus cuniculus [2]): 0.158 µM
